Activity calls are given as the source filed them. The rule behind the calls is not given here.
How the values were obtained:
PC-3 = experiment: Growth inhibition of human PC3 cells at 30 uM after 48 hrs by MTT assay; assay type: functional, cell-based
Outline: (§1)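 Single-concentration MTT screen at 50 µM over 48 h in 96-well plates. Compounds giving >50% inhibition were rescreened at 30 µM. OD read at 570 nm, reference 620 nm. Result expressed as % growth inhibition versus untreated control. Mitomycin C, adriamycin or 5-fluorouracil used as positive controls. Mean ± SD of three independent experiments.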

HL-60 [1] = experiment: Cell cycle arrest in human HL60 cells assessed as S phase cells at 5 uM after 24 hrs by PI staining-based flow cytometric analysis (reference value: 49%); assay type: functional
HL-60 [2] = experiment: Cell cycle arrest in human HL60 cells assessed as accumulation of G0/G1 phase cells at 15 uM after 24 hrs by PI staining-based flow cytometric analysis (reference value: 48%); assay type: functional
HL-60 [3] = experiment: Cell cycle arrest in human HL60 cells assessed as decrease in G2/M phase cells after 24 hrs by PI staining-based flow cytometric analysis; assay type: functional
HL-60 [4] = experiment: Cell cycle arrest in human HL60 cells assessed as accumulation of G0/G1 phase cells at 10 uM after 24 hrs by PI staining-based flow cytometric analysis (reference value: 48%); assay type: functional
HL-60 [5] = experiment: Induction of apoptosis in human HL60 cells at 10 uM after 24 hrs by PI-staining based flow cytometric analysis (reference value: 0.7 %); assay type: functional
HL-60 [6] = experiment: Induction of apoptosis in human HL60 cells assessed as apoptotic bodies at 20 uM after 24 hrs by Hoechst 33258 staining; assay type: functional, cell-based
Outline: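 HL-60 cells (1 × 10⁶/2 ml) treated 24 h at 15 and 20 µM, pelleted at 300 g and washed. Stained with Hoechst 33258, then examined under an inverted fluorescence microscope (10×, UV excitation) for nuclear condensation, blebbing and apoptotic bodies.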

MDA-MB-435 = experiment: Growth inhibition of human MDA-MB-435 cells at 50 uM after 48 hrs by MTT assay; assay type: functional; details: MDA-MB-435, 48 h, read-out: GI; outline: as §1
HL-60 [7] = experiment: Induction of apoptosis in human HL60 cells at 20 uM after 24 hrs by PI-staining based flow cytometric analysis (reference value: 0.7 %); assay type: functional
HL-60 [8] = experiment: Cytotoxicity against human HL60 cells after 48 hrs by MTT assay; assay type: functional, cell-based; details: HL-60, 48 h
Outline: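 MTT assay in 96-well plates, 48 h exposure across 1–100 µM. OD read at 570 nm against a 620 nm reference. Untreated control OD taken as 100% viability. IC50 derived from the concentration–response curves. Mean ± SD, n = 8 wells, from three independent experiments.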

HL-60 [9] = experiment: Cell cycle arrest in human HL60 cells assessed as accumulation of G0/G1 phase cells at 5 uM after 24 hrs by PI staining-based flow cytometric analysis (reference value: 48%); assay type: functional

CC1(C)CCc2cc(C(=O)/C=C/c3ccc([N+](=O)[O-])cc3)c3c(c2O1)CCC(C)(C)O3
growth inhibition (GI) (PC-3): Active
Activity (HL-60 [1]): 47%
Activity (HL-60 [2]): 53%
Activity (HL-60 [3]): Dose-dependent effect
Activity (HL-60 [4]): 52%
Activity (HL-60 [5]): 14%
Activity (HL-60 [6]): Active
inhibition of growth at 50 µM (MDA-MB-435): 78%
Activity (HL-60 [7]): 32%
IC50 (HL-60 [8]): 15 µM
Activity (HL-60 [9]): 44%

CC1(C)CCc2cc(C(=O)/C=C/c3cccc([N+](=O)[O-])c3)c3c(c2O1)CCC(C)(C)O3
growth inhibition (GI) (PC-3): Active
Activity (HL-60 [1]): 48%
Activity (HL-60 [2]): 71%
Activity (HL-60 [3]): Dose-dependent effect
Activity (HL-60 [4]): 54%
Activity (HL-60 [5]): 13%
Activity (HL-60 [6]): Active
inhibition of growth at 50 µM (MDA-MB-435): 88%
Activity (HL-60 [7]): 58%
IC50 (HL-60 [8]): 11 µM
Activity (HL-60 [9]): 46%

Source: ChEMBL document CHEMBL2331355, “Synthesis, structure activity relationship and mode of action of 3-substitutedphenyl-1-(2,2,8,8-tetramethyl-3,4,9,10-tetrahydro-2H,8H-pyrano[2,3-f]chromen-6-yl)-propenones as novel anticancer agents in human leukaemia HL-60 cells” (Eur J Med Chem, 2013)
